Data set [1] has as its system Human immunodeficiency virus 1. Put plainly: Antiviral activity against HIV1 3B infected in human MT4 cells assessed as protection from virus-induced cytopathogenicity by MTT assay. Type of data set: functional, organism-based. To be noted: Human immunodeficiency virus 1, 3B. In short, it runs like this: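 HIV-1 IIIB replication in MT4 cells followed by virus-induced cytopathogenic effect. IC50 is the concentration protecting 50% of infected cells against cytopathogenicity. Values are averages of at least two or three separate experiments.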
(In general: Cytopathic effects are the visible damage that an infection or toxin causes in cultured cells.)

Data set [2] can be described thus: Cytotoxicity against human MT4 cells by MTT assay. It counts as cell-based. A digest of the protocol: (§1)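 Uninfected CEM-SS, MT4 or PBMC cells exposed to compound, up to 100 μM for most compounds. CC50 is the concentration causing 50% death of uninfected cells. Values are averages of at least two or three separate experiments.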
A short description of data set [3]: Selectivity index, ratio of CC50 for human MT4 cells to IC50 for HIV1 3B infected in human MT4 cells. Type of data set: functional. In short, it runs like this: (§2)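 Selectivity index calculated as CC50/IC50 for each cell system: CEM-SS/HIV-1 LAI, MT4/HIV-1 IIIB, PBMC/HIV-1 Bal.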
Data set [4] is described as follows: Cytotoxicity against human CEM-SS cells by MTT assay. It counts as cell-based. In short, it runs like this:
as §1

Data set [5] can be described thus: Selectivity index, ratio of CC50 for human CEM-SS cells to IC50 for HIV1 LAI infected in human CEM-SS cells. It counts as functional. A digest of the protocol: as §2
Data set [6] can be described thus: Cytotoxicity against human PBMC by MTT assay. It counts as cell-based. A digest of the protocol:
as §1
In general terms: Formazan colour is commonly taken as a measure of viable cells.

Data set [7] in a line: Selectivity index, ratio of CC50 for human PBMC to IC50 for HIV1 BaL infected in human PBMC. It counts as functional. In short, it runs like this:
as §2

The test system of data set [8] is Human immunodeficiency virus 1. Put plainly: Antiviral activity against HIV1 BaL infected in human PBMC assessed as inhibition of viral replication by reverse transcriptase activity measurement. To be noted: Human immunodeficiency virus 1, BaL.
In data set [9] the test system is Human immunodeficiency virus 1. Put plainly: Antiviral activity against HIV1 LAI infected in human CEM-SS cells assessed as inhibition of viral replication by reverse transcriptase activity measurement. To be noted: Human immunodeficiency virus 1, LAI.

Molecules are shown by their SMILES. pIC50: −log10 of the molar value.

For the compound `O=C([O-])Cc1cc2c(O)c(c1)Cc1cc(CC(=O)[O-])cc(c1O)Cc1cc(CC(=O)[O-])cc(c1O)Cc1cc(CC(=O)[O-])cc(c1O)C2.[Na+].[Na+].[Na+].[Na+]`, the pIC50 is 4.36 in data set [1], 5.02 in data set [8] and 4.09 in data set [9]. The CC50 in [2] was above 100 µM; in [4] it was above 100 µM; in data set [6], 100 µM. Besides, the results for the “Ratio CC50/IC50” value in [3], in data set [5] and in [7] were above 2.3, above 1.2 and 10.5, respectively.
Regarding `O=P([O-])(O)Cc1cc2c(O)c(c1)Cc1cc(CP(=O)([O-])O)cc(c1O)Cc1cc(CP(=O)([O-])O)cc(c1O)Cc1cc(CP(=O)([O-])O)cc(c1O)C2.[Na+].[Na+].[Na+].[Na+]`, the pIC50 was below 4.00 in data set [1], 4.15 in data set [8] and below 4.00 in data set [9]. Besides, the figures for the CC50 in [2], in data set [4] and in [6] were above 100 µM, above 100 µM and 78 µM, respectively. Also, the “Ratio CC50/IC50” value in data set [7] is above 1.
For `O=S(=O)([O-])c1cc2c(O)c(c1)Cc1cc(S(=O)(=O)[O-])cc(c1O)Cc1cc(S(=O)(=O)[O-])cc(c1O)Cc1cc(S(=O)(=O)[O-])cc(c1O)C2.[Na+].[Na+].[Na+].[Na+]`, the negative logarithm of the IC50 (pIC50) was 4.42 in data set [1], 4.35 in [8] and 4.07 in data set [9]. The CC50 in [2], in [4] and in data set [6] was above 100 µM throughout. Besides, the “Ratio CC50/IC50” value in [3] is given as above 2.6; in data set [5], above 1.2; in data set [7] it was above 2.
On to `Cc1csc(-c2nc(COc3c4cc(CP(=O)([O-])O)cc3Cc3cc(CP(=O)([O-])O)cc(c3O)Cc3cc(CP(=O)([O-])O)cc(c3OCc3csc(-c5nc(C)cs5)n3)Cc3cc(CP(=O)([O-])O)cc(c3O)C4)cs2)n1.[Na+].[Na+].[Na+].[Na+]`, for which the pIC50 in data set [1] was 4.85; in data set [8], 4.24; in data set [9], 4.82. The CC50 is above 100 µM in data set [2], above 100 µM in [4] and 92 µM in data set [6]. The entries for the “Ratio CC50/IC50” value in data set [3], in [5] and in [7] were above 7, above 6 and above 1.7, respectively.
Take `Cc1csc(-c2nc(COc3c4cc(CC(=O)[O-])cc3Cc3cc(CC(=O)[O-])cc(c3O)Cc3cc(CC(=O)[O-])cc(c3OCc3csc(-c5nc(C)cs5)n3)Cc3cc(CC(=O)[O-])cc(c3O)C4)cs2)n1.[Na+].[Na+].[Na+].[Na+]`: the figures for the pIC50 in [1], in data set [8] and in [9] were 4.78, 4.56 and 4.55, respectively. The CC50 in [2] was above 1000 µM; in [4], above 1000 µM; in data set [6] it was 230 µM. The “Ratio CC50/IC50” value in [3] is listed as above 60; in data set [5], above 36; in data set [7], 8.3.
As to `Cc1cn([C@H]2C[C@H](N=[N+]=[N-])[C@@H](CO)O2)c(=O)[nH]c1=O` [ZIDOVUDINE], the results for the CC50 in data set [2], in data set [4] and in [6] were above 100 µM, above 100 µM and 75 µM, respectively. Moreover, the pIC50 in data set [8] is 8.11; in data set [9] it was 8.29.
Take `Cc1nc(-c2nc(COc3c4cc(CC(=O)[O-])cc3Cc3cc(CC(=O)[O-])cc(c3O)Cc3cc(CC(=O)[O-])cc(c3OCc3nc(-c5nc(C)c(C(=O)[O-])s5)sc3C(=O)[O-])Cc3cc(CC(=O)[O-])cc(c3O)C4)c(C(=O)[O-])s2)sc1C(=O)[O-].[Na+].[Na+].[Na+].[Na+].[Na+].[Na+].[Na+].[Na+]`: the pIC50 is 4.85 in [1], below 4.43 in data set [8] and 5.28 in data set [9]. For the same compound, the CC50 was above 100 µM in data set [2], above 100 µM in data set [4] and 37 µM in [6]. The “Ratio CC50/IC50” value in [3] is recorded as above 7; in [5], above 26; in data set [7] it was below 1.

Broadly, the pIC50 is the IC50 on a negative log10 scale, so that one unit is a factor of ten. Broadly, the CC50 is the concentration that lowers cell viability or growth by half. Read a low CC50 as harm at low concentration.
